Measured values: ChEMBL document CHEMBL1141084, “Analogues of thiolactomycin as potential antimalarial agents” (J Med Chem, 2005)

How the values were obtained:
[1] = tested on: Trypanosoma brucei rhodesiense; assay: Inhibitory concentration against Trypanosoma brucei rhodesiense STIB 900 upon incubation at 37 degrees C in 5% CO2 for 72 hours; type: functional, organism-based
[2] = molecular target: T1, Beta-ketoacyl-ACP-synthase III (Plasmodium falciparum) (UniProt O77078); assay: Percent inhibition of recombinant Plasmodium falciparum beta-Ketoacyl-acyl carrier protein synthase III activity (MBP-pfKASIII) expressed in E. coli cells using [1-14C]acetyl-CoA as radioligand upon incubation at 37 degrees C for 15 minutes with compound dissolved in 2% DMSO at 10 uM; NA = no activity
T1 sequence (whole entry): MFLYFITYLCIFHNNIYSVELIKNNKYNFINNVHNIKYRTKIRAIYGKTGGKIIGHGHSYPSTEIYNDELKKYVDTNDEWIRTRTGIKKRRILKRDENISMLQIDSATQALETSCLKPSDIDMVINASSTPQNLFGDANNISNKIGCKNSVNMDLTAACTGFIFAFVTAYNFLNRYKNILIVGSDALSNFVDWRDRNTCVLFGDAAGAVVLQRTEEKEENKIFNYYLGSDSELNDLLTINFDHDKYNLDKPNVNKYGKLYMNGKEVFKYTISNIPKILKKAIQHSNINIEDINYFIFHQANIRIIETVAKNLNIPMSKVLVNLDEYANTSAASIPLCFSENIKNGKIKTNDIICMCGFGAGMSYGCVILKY
In short: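 MBP-fused pfKASIII from E. coli BL21(DE3) codon+RIL, amylose-purified, 500 ng per reaction. Buffer: 100 mM NaH2PO4 pH 6.6, with 25 µM E. coli ACP prereduced with 1 mM β-mercaptoethanol (37 °C, 30 min), 1 µg E. coli FabD, 65 µM malonyl-CoA and 45 µM [1-14C]acetyl-CoA. 2% DMSO final; 37 °C, 15 min. Read-out: filter disks, TCA-washed, scintillation-counted.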

Plasmodium falciparum = assay: In vitro inhibitory concentration against chloroquine-resistant, pyrimethamine-resistant Plasmodium falciparum K1; type: functional, organism-based
Trypanosoma cruzi = assay: Inhibitory concentration against Trypanosoma cruzi [Tulahuen strain C2C4] in rat skeletal myoblasts upon incubation at 37 degrees C for 4 days in 5% CO2; type: functional, organism-based
Leishmania donovani = assay: Inhibitory concentration against amastigotes of Leishmania donovani strain MHOM/ET/67/L82 upon incubation at 37 degrees C for 72 hours using alamar blue
[3] = molecular target: T1, Beta-ketoacyl-ACP-synthase III (Plasmodium falciparum); assay: Percent inhibition of Plasmodium falciparum beta-Ketoacyl-acyl carrier protein synthase III activity (MBP-pfKASIII) expressed in E. coli cells using [1-14C]acetyl-CoA as radioligand upon incubation at 37 degrees C for 15 minutes with compound dissolved in 2% DMSO at 100 uM

SMILES | IC50 ([1]; Trypanosoma brucei, 72 h) [µM] | inhibition [2] | IC50 (Plasmodium falciparum; Plasmodium falciparum) [µM] | IC50 (Trypanosoma cruzi; Trypanosoma cruzi, 96 h) [µM] | IC50 (Leishmania donovani) [µM] | inhibition [3] [%] | IC50 [1] [µM] | IC50 (Plasmodium falciparum) [µM] | IC50 (Trypanosoma cruzi) [µM]
CCCCCCCCCCC1(C)SC(=O)C(CCC)=C1OCc1ccccc1 (stereo not given) | > 223 | No activity | 4 | 13 | > 74 |  |  |  | 
CCCCCCCCCCC1(C)SC(O)=C(Cc2ccccc2)C1=O (stereo not given) | 132 |  | 50 | 64 |  | 70 |  |  | 
CCCCCCCCCCCCCCCCC1(CC)SC(O)=C(C)C1=O (stereo not given) | 130 |  | 35 | 49 |  | 40 |  |  | 
C=CCC1(C)C(=O)SC(C)C1=O (stereo not given) | 79 | No activity | 62 | > 488 |  |  |  |  | 
CCC1SC(O)=C(C)C1=O (stereo not given) | > 568 | No activity | > 316 | > 568 |  |  |  |  | 
CCC1=C(O)OC(C)C1=O (stereo not given) | > 633 |  | > 351 | > 633 |  |  |  |  | 
CCC1=C(O)SC(C)C1=O (stereo not given) | 357 | No activity | 233 | 568 |  |  |  |  | 
CC(C)=CCC/C(C)=C/CC1(C)SC(O)=C(C)C1=O (stereo not given) | 190 |  | 40 | 68 |  | 45 |  |  | 
CCCCCCCCCCC1(CC)SC(O)=C(C)C1=O (stereo not given) | 153 |  | 65 | 72 |  | 15 |  |  | 
CCCC1(C/C=C(/C)CCC=C(C)C)C(=O)SC(C)C1=O (stereo not given) | 55 |  | 9 | 21 | 12 | 90 |  |  | 
CCCCCCC1(C)SC(O)=C(CC)C1=O (stereo not given) | 71 |  | 61 | 195 |  | 5 |  |  | 
CCCCCCCCCCC1SC(O)=C(C)C1=O (stereo not given) | 6 |  | 72 | 164 |  | 30 |  |  | 
CCCCCCCCCCC1(C)SC(=O)C(CCC)=C1OCCCCCCO (stereo not given) | 64 |  | 31 | 64 | 36 | 5 |  |  | 
CCCCCCCCCCC1(C)SC(O)=C(CCC)C1=O (stereo not given) | 21 |  | 10 | 56 |  | 55 |  |  | 
CCCC1=C(O)SC(C)C1=O (stereo not given) | 288 | No activity | > 290 | > 522 |  |  |  |  | 
CC1=C(O)SC(C)C1=O (stereo not given) [THIOLACTONE] | > 624 | No activity | > 347 | > 624 |  |  |  |  | 
CCCCCCCCCCC1(C)SC(O)=C(C)C1=O (stereo not given) | 171 |  | 36 | 68 |  | 30 |  |  | 
CCCCCCCCCCCCCCCCC1(C)SC(O)=C(CCC)C1=O (stereo not given) | 29 |  | 6 | 13 | 0.5 | 20 |  |  | 

SMILES | IC50 ([1]; Trypanosoma brucei, 72 h) [µM] | inhibition [2] | IC50 (Plasmodium falciparum; Plasmodium falciparum) [µM] | IC50 (Trypanosoma cruzi; Trypanosoma cruzi, 96 h) [µM] | IC50 (Leishmania donovani) [µM] | inhibition [3] [%] | IC50 [1] [µM] | IC50 (Plasmodium falciparum) [µM] | IC50 (Trypanosoma cruzi) [µM]
CCCCCCC1(C)SC(O)=C(C)C1=O (stereo not given) | 112 |  | 139 | 127 |  | 10 |  |  | 
CC(C)=CCC1(C)SC(O)=C(C)C1=O (stereo in doubt; 1a) |  |  |  |  | 56 | 30 | 182 | > 95 | > 142
CCCCCCOCCOCCC1(C)SC(O)=C(CC)C1=O (stereo not given) | 119 | No activity | > 60 | 195 |  |  |  |  | 
CCCCCCCCCCC1(C)SC(=O)C(CCC)=C1OCCCCCCO[Si](C)(C)C(C)(C)C (stereo not given) | 149 |  | 3 | 14 | 7 | 10 |  |  | 
C=CCOC1=C(C)C(=O)SC1(C)CCCCCCCCCC (stereo not given) | 167 |  | 6 | 30 |  | 5 |  |  | 
CCCCCCCCCCC1(C)OC(O)=C(CCCC)C1=O (stereo not given) | 13 |  | > 15 | 70 |  | 60 |  |  | 
CCCCCCCCCCCCCCCCC1(C)SC(O)=C(C)C1=O (stereo not given) | 62 |  | 25 | 28 |  | 55 |  |  | 
CCCCCCCCC1(C)SC(O)=C(CC)C1=O (stereo not given) | 157 | No activity | 54 | 165 |  |  |  |  | 
CCCCCCCCCCC1(C)SC(O)=C(CCCC)C1=O (stereo not given) | 8 |  | 71 | 77 |  | 60 |  |  | 
CCCCCCCCCCC1(C)SC(O)=C(CC)C1=O (stereo not given) | 97 |  | 15 | 54 |  | 40 |  |  | 
CCCCCCCCCCCCCCCCC1(C)SC(O)=C(Cc2ccccc2)C1=O (stereo not given) | 32 |  | 7 | 14 | 2 | 50 |  |  | 
CCCCCCCCC1(C)SC(O)=C(C)C1=O (stereo not given) | 194 |  | 153 | > 350 |  | 10 |  |  | 
CC1SC(O)=C(Cc2ccccc2)C1=O (stereo not given) | 408 | No activity | 195 | > 408 |  |  |  |  | 
CCCCCCCCCCC1(C)OC(O)=C(CC)C1=O (stereo not given) | 62 |  | 94 | 146 |  |  |  |  | 
C=CCC1(C)C(=O)SC(C)(CCCCCCCCCC)C1=O (stereo not given) | 157 |  | 26 | 55 |  | 5 |  |  | 
CCCCCCC1(C)OC(O)=C(C)C1=O (stereo not given) | 247 | No activity | 222 | > 424 |  |  |  |  | 
CCCCCCCCCCCCCCCCC1(C)SC(O)=C(CC)C1=O (stereo not given) | 47 |  | 19 | 43 |  | 65 |  |  | 
